Test [1] relates to Escherichia coli. In words: Antimicrobial activity against Escherichia coli at 64 uM by resazurin dye based assay. It counts as functional, organism-based. For orientation: Resazurin is reduced to fluorescent resorufin, in cell work by metabolically active cells.
Test [2] deals with Mycobacterium tuberculosis. In words: Antimicrobial activity against Mycobacterium tuberculosis at 64 uM by resazurin dye based assay. It counts as functional, organism-based. Put shortly: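 Non-pathogenic Mycobacterium tuberculosis strain, part of a broader antimicrobial panel; compounds tested up to a maximum concentration of 64 μM.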
The test system of test [3] is Candida albicans. Briefly: Antimicrobial activity against Candida albicans at 64 uM by resazurin dye based assay. It counts as functional, organism-based.
Test [4] addresses Isoleucine--tRNA ligase (Escherichia coli K-12, UniProt P00956). In words: Inhibition of Escherichia coli BL21(DE3) ileRS overexpressed in Escherichia coli Rosetta2(DE3) assessed as reduction in tRNA aminoacylation preincubated with enzyme and substrate for 10 mins prior to ATP addition using 14C-labeled isoleucine and tRNA as substrate by liquid scintillation counting method. Conditions: read-out: Ki(app). In outline: (§1)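 Radiolabeled aminoacylation with 10 nM IleRS, 25 μM 14C-isoleucine, 500 μM ATP and total E. coli tRNA at 2 mg/mL final. Activity normalized to enzyme without inhibitor. Triplicate measurements.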

In test [5] the target is Isoleucine--tRNA ligase (Escherichia coli K-12) (UniProt P00956). Briefly: Inhibition of Escherichia coli BL21(DE3) ileRS overexpressed in Escherichia coli Rosetta2(DE3) assessed as reduction in tRNA aminoacylation at 1 uM preincubated with enzyme and substrate for 10 mins prior to ATP addition using 14C-labeled isoleucine and tRNA as substrate by liquid scintillation counting method. In outline: as §1

Test [6] concerns Staphylococcus aureus. In words: Antimicrobial activity against Staphylococcus aureus at 64 uM by resazurin dye based assay. It counts as functional, organism-based.
For test [7], the target named is Isoleucine--tRNA ligase (Escherichia coli K-12) (UniProt P00956). In words: Inhibition of Escherichia coli BL21(DE3) ileRS overexpressed in Escherichia coli Rosetta2(DE3) assessed as reduction in tRNA aminoacylation at 0.5 uM preincubated with enzyme and substrate for 10 mins prior to ATP addition using 14C-labeled isoleucine and tRNA as substrate by liquid scintillation counting method. In outline:
as §1

Test [8] addresses T1, Tyrosine--tRNA ligase (Escherichia coli (strain K12)) (UniProt P0AGJ9).
T1 sequence (whole entry): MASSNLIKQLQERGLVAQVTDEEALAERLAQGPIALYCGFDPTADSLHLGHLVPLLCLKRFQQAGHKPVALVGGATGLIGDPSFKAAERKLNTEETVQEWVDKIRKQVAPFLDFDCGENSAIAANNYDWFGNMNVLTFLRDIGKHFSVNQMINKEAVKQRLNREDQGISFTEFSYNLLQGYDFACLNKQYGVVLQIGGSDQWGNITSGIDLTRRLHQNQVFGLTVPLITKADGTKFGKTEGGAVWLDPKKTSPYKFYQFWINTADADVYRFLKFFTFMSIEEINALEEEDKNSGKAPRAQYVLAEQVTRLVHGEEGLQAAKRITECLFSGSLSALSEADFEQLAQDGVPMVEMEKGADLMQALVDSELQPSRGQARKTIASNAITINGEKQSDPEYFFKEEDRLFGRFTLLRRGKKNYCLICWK
Briefly: Inhibition of Escherichia coli BL21(DE3) TyrRS overexpressed in Escherichia coli Rosetta2(DE3) assessed as reduction in tRNA aminoacylation at 5 uM preincubated with enzyme and substrate for 10 mins prior to ATP addition using 14C-labeled tyrosine and tRNA as substrate by liquid scintillation counting method. Put shortly: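 TyrRS counterpart of the radiolabeled aminoacylation assay, with test compounds at 5 μM.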

The source made the active and inactive calls. The calls are words filed in the database; no cut-off is given here.

Isoleucine--tRNA ligase (Escherichia coli K-12), sequence (P00956 whole entry): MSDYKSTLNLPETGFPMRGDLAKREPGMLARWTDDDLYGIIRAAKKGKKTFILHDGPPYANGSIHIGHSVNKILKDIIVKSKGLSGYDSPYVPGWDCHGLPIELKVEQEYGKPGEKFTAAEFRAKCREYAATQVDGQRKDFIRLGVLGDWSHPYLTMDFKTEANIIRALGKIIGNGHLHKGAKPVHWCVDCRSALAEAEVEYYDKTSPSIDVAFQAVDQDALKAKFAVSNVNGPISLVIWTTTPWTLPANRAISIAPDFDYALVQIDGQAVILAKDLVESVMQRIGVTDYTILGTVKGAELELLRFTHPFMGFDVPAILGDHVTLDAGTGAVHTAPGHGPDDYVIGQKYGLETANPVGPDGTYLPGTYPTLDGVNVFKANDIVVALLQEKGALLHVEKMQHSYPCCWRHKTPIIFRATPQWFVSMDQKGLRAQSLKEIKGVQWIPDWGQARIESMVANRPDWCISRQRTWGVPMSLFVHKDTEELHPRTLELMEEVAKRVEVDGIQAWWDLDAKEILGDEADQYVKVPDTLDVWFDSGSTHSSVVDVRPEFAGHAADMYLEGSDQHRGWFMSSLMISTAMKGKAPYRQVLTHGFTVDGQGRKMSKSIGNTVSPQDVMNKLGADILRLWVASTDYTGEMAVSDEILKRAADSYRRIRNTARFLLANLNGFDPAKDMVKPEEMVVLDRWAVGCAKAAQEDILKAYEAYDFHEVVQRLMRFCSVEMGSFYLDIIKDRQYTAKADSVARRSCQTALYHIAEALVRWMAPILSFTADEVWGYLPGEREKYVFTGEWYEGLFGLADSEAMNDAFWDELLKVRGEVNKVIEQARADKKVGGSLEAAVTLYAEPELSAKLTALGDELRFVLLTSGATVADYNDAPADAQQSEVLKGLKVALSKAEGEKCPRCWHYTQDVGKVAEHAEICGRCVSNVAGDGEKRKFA
Isoleucine--tRNA ligase, sequence (P00956 whole entry): as above

As to `CC[C@H](C)[C@H](N)C(=O)NS(=O)(=O)OC[C@H]1OC[C@@H](OCCn2cc(-c3ccccc3)nn2)[C@H](O)[C@@H]1O`, the result in test [1], in test [2], in test [3] and in test [6] was inactive. The Ki in test [4] stood at 114 nM. The inhibition entry in test [5] and in test [7] was “Active” in each case.
On to `N[C@@H](Cc1ccc(O)cc1)C(=O)NS(=O)(=O)OC[C@H]1OC[C@@H](OCCn2cc(-c3ccccc3)nn2)[C@H](O)[C@@H]1O`, for which the inhibition entry in test [8] is “inactive”. The outcome in test [1], in test [2], in test [3] and in test [6] was inactive.
For `N[C@@H](Cc1ccc(O)cc1)C(=O)NS(=O)(=O)OC[C@H]1OC[C@@H](CCn2nnc(-c3ccccc3)n2)[C@H](O)[C@@H]1O`, the inhibition entry in test [8] is “inactive”. Moreover, the result in test [1], in test [2], in test [3] and in test [6] was inactive.
Consider `CC[C@H](C)[C@H](N)C(=O)NS(=O)(=O)OC[C@H]1OC[C@@H](CCn2cc(-c3ccccc3)nn2)[C@H](O)[C@@H]1O`, for which the outcome in test [1], in test [2], in test [3] and in test [6] was inactive. In addition, the inhibition entry in test [5] was “Active”.
With `N[C@@H](Cc1ccc(O)cc1)C(=O)NS(=O)(=O)OC[C@H]1OC[C@@H](CCn2cc(-c3ccccc3)nn2)[C@H](O)[C@@H]1O`, in test [8], the inhibition entry was “inactive”. In addition, the result in test [1], in test [2], in test [3] and in test [6] was inactive.
Consider `CC[C@H](C)[C@H](N)C(=O)NS(=O)(=O)OC[C@H]1OC[C@@H](CCn2nnc(-c3ccccc3)n2)[C@H](O)[C@@H]1O`, for which the outcome in test [1], in test [2], in test [3] and in test [6] was inactive. Moreover, the inhibition entry in test [5] was “Active”.
On to `CC[C@H](C)[C@H](N)C(=O)NS(=O)(=O)OC[C@H]1OC[C@@H](CCCn2cc(-c3ccccc3)nn2)[C@H](O)[C@@H]1O`, for which the result in test [1], in test [2], in test [3] and in test [6] was inactive. The Ki in test [4] turned out to be 88 nM. The inhibition entry in test [5] and in test [7] was “Active” in each case.

These data come from ChEMBL document CHEMBL4622955, “Phenyltriazole-functionalized sulfamate inhibitors targeting tyrosyl- or isoleucyl-tRNA synthetase” (Bioorg Med Chem, 2020).
